Measurements: ChEMBL document CHEMBL1131235, “(R)-(+)-2-[[[3-(Morpholinomethyl)-2H-chromen-8-yl]oxy]methyl] morpholine methanesulfonate: a new selective rat 5-hydroxytryptamine1B receptor antagonist” (J Med Chem, 1998)
Where “and” joins values, the source holds several entries; their conditions need not be identical. Identical values can stand only once.

How the values were obtained:
[1] = Potentiation of K+ stimulated release of [3H]5-HT from brain slices at a concentration of 100 nM. (activity expressed as ratio of S2 (second stimulation)/S1(first stimulation)); format: functional, Rattus norvegicus
Summary of the method: (§1)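 Rat occipital cortex slices (0.3 × 0.3 mm) preloaded with [3H]-5-HT, superfused at 0.4 mL/min with oxygenated Krebs-Henseleit pH 7.4 containing 2.5 μM citalopram. Two 4-min 25 mM KCl pulses at 62 and 98 min, compound present for 72 min spanning S2. Fractional release counted by liquid scintillation. S2/S1 ratio reported, also as % of control; n=3–8.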

[2] = Effect on 5-HTP turnover in Frontal cortex of rat brain, expressed as percent of control; format: functional
Summary of the method: (§2)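 Rats received compound 20 mg/kg sc or saline 30 min before NSD 1015 (3-hydroxybenzylhydrazine dihydrochloride), 100 mg/kg sc. They were killed 30 min later. Hypothalamus, hippocampus, frontal cortex and striatum were dissected, frozen on dry ice and stored at -70 °C. 5-HTP, 5-HT and 5-HIAA were measured by HPLC and expressed as % of saline control.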

[3] = Antagonism of the induced potentiation of K+ stimulated [3H]5-HT release from brain slices with 5-HT (1000 nM) at a concentration of 1000 nM.; format: functional, Rattus norvegicus
Summary of the method: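 Rat occipital cortex slices (0.3 × 0.3 mm) were preloaded with [3H]-5-HT and superfused at 0.4 mL/min with oxygenated Krebs-Henseleit buffer, pH 7.4, containing 2.5 μM citalopram. After a 50 min wash, 4-min fractions were collected. 25 mM KCl was applied for 4 min at 62 min and again at 98 min. Test compound and 5-HT were given together in the same solution for 72 min. Fraction and slice radioactivity were counted by liquid scintillation. S2/S1 was expressed as % of control; Dunnett's t-test after ANOVA.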

Rattus norvegicus [4] = organism: Rattus norvegicus; experiment: Effect on 5-HTP turnover in hypothalamus of rat brain, expressed as percent of control; format: functional; summary of the method: as §2
Rattus norvegicus [5] = experiment: Effect on the wet dog shake response(WDS) in rats after 10 determinations at a dose of 3 mg/kg, sc pretreated with saline; format: functional; conditions: route subcutaneous
Summary of the method: (§3)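 Rats were pretreated with pCPA 200 mg/kg ip or saline at 72 and 48 h before compound, 3 mg/kg sc. Wet dog shakes (whole-body and head shakes) were counted from 5 to 65 min after injection. Groups of 8-10 rats were compared with saline-treated rats (n = 30), Dunnett's t-test after ANOVA.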

Rattus norvegicus [6] = organism: Rattus norvegicus; experiment: Effect on 5-HIAA/5-HT turnover in Striatum of rat brain, expressed as percent of control; format: functional; summary of the method: as §2
[7] = Antagonism of the induced potentiation of K+ stimulated [3H]-5-HT release from brain slices with 5-HT (100 nM) at a concentration of 1000 nM, expressed as percent of control; format: functional, Rattus norvegicus; set-up: scale not given: the % may be the effect or the level left
Summary of the method: (§4)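 Superfused rat occipital cortex slices (0.3 × 0.3 mm) preloaded with [3H]-5-HT; Krebs-Henseleit pH 7.4 with 2.5 μM citalopram, 0.4 mL/min. Two 4-min 25 mM KCl pulses (62 and 98 min). Compound and 5-HT were given in the same solution. Fractions and slices were counted by scintillation. S2/S1 is expressed as % of control.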

Rattus norvegicus [8] = experiment: Effect on the wet dog shake response(WDS) in rats after 9 determinations at a dose of 3mg/kg, sc pretreated with 200 mg/kg ip of pCPA.; format: functional; conditions: route subcutaneous; summary of the method: as §3
[9] = Antagonism of the induced potentiation of K+ stimulated [3H]5-HT release from brain slices with 5-HT (1000 nM) at a concentration of 1000nM, expressed as percent of control; format: functional, Rattus norvegicus; set-up: scale not given: the % may be the effect or the level left; summary of the method: as §4
[10] = Potentiation of K+ stimulated release of [3H]5-HT from brain slices at a concentration of 0 nM. (activity expressed as ratio of S2 (second stimulation)/S1(first stimulation)); format: functional, Rattus norvegicus
[11] = Effect on 5-HIAA/5-HT turnover in Frontal cortex of rat brain, expressed as percent of control; format: functional; summary of the method: as §2
Rattus norvegicus [12] = organism: Rattus norvegicus; experiment: Percent control of the stimulation ratio S2 (second stimulation)/S1(first stimulation) at a concentration of 100 nM. (P<0.05); format: functional
[13] = Potentiation of K+ stimulated release of [3H]5-HT from brain slices at a concentration of 1000 nM. (activity expressed as ratio of S2 (second stimulation)/S1(first stimulation)); format: functional, Rattus norvegicus; summary of the method: as §1
Rattus norvegicus [14] = organism: Rattus norvegicus; experiment: Effect on 5-HTP turnover in Striatum of rat brain, expressed as percent of control; format: functional; summary of the method: as §2
Rattus norvegicus [15] = organism: Rattus norvegicus; experiment: Effect on 5-HTP turnover in Hippocampus of rat brain, expressed as percent of control; format: functional; summary of the method: as §2
Rattus norvegicus [16] = organism: Rattus norvegicus; experiment: Effect on 5-HIAA/5-HT turnover in Hyphalamus of rat brain, expressed as percent of control; format: functional; summary of the method: as §2
[17] = molecular target: Muscarinic acetylcholine receptor M3 (Rattus norvegicus, UniProt P08483); experiment: Binding affinity against Muscarinic acetylcholine receptor using [3H]QNB as the radioligand.
Chain of Muscarinic acetylcholine receptor M3 (P08483 whole entry): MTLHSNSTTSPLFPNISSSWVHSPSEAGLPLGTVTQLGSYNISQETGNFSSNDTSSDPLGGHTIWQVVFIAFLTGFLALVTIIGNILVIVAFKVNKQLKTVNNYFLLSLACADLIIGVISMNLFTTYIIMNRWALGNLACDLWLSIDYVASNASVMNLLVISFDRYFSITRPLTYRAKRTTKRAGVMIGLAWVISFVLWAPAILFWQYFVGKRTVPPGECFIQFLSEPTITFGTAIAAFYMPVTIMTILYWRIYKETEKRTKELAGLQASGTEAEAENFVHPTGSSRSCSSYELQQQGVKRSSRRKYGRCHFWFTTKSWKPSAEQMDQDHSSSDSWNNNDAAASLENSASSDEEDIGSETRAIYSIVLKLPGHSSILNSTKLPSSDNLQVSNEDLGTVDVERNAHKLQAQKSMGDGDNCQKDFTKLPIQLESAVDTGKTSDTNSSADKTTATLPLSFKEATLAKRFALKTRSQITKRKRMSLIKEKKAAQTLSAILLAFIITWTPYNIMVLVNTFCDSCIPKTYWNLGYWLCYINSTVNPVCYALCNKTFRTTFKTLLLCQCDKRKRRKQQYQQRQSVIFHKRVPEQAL

Question: With C1=C(CN2CCOCC2)COc2c1cccc2OC[C@H]1CNCCO1.CS(=O)(=O)O as the molecule, how does the Potentiation [1] read?
Answer: 1.23

Question: And the Activity [2]?
Answer: 142%

Question: And the Ratio of stimulation [3]?
Answer: 1.12 and 0.8

Question: What about the Activity (Rattus norvegicus [4]) of the same molecule?
Answer: 140%

Question: And the “No. of WDS/60 min” value (Rattus norvegicus [5])?
Answer: 17

Question: What about the Activity (Rattus norvegicus [6]) of the same molecule?
Answer: 145%

Question: What about the Activity [7] of the same molecule?
Answer: 149% and 161%

Question: And the “No. of WDS/60 min” value (Rattus norvegicus [8])?
Answer: 9.2

Question: And the Activity [9]?
Answer: 149% and 107%

Question: And the Potentiation [10]?
Answer: 0.99

Question: What about the Activity [11] of the same molecule?
Answer: 161%

Question: And the Control (Rattus norvegicus [12])?
Answer: 131%

Question: And the Potentiation [13]?
Answer: 1.44

Question: What about the Activity (Rattus norvegicus [14]) of the same molecule?
Answer: 142%

Question: What about the Activity (Rattus norvegicus [15]) of the same molecule?
Answer: 148%

Question: And the Activity (Rattus norvegicus [16])?
Answer: 166%

Question: What about the Ki [17] of the same molecule?
Answer: > 1000 nM
